Molecules are shown by their SMILES.

Usually GI50 stands for the concentration giving 50% growth inhibition. Low readings indicate greater sensitivity of the cells, high ones lower sensitivity of the cells.

Assay type in all cases: functional
Common to all, as to settings: Homo sapiens

Assay [1] concerns UACC-62. As to the kind of experiment: Cytotoxicity against melanoma UACC-62 cancer cell cultures. Summed up:
(§1)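 Human cancer cell lines from a panel of about 55, incubated with compound for 72 h (3-day incubation). Values are single determinations or, where given with population standard deviation, two determinations.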

Assay [2] deals with DU-145. As to the kind of experiment: Cytotoxicity against prostate DU-145 cancer cell cultures. Summed up: as §1
For assay [3], the system named is HOP-62. As to the kind of experiment: Cytotoxicity against lung HOP-62 cancer cell cultures. In short, it runs like this:
as §1

Assay [4] relates to SF-539. As to the kind of experiment: Cytotoxicity against CNS SF-539 cancer cell cultures. Summed up: as §1
For assay [5], the system named is MDA-MB-435. As to the kind of experiment: Cytotoxicity against breast MDA-MB-435 cancer cell cultures. In short, it runs like this:
as §1

The subject of assay [6] is SN12C. Kind of assay: Cytotoxicity against renal SN12C cancer cell cultures. Summed up: as §1
Assay [7] deals with OVCAR-3. As to the kind of experiment: Cytotoxicity against ovarian OVCAR-3 cancer cell cultures. In short, it runs like this: as §1
For assay [8], the system named is HCT-116. As to the kind of experiment: Cytotoxicity against colon HCT116 cancer cell cultures. Summed up: as §1

On to `C[C@H]1CCC/C=C/[C@@H]2C[C@H](O)C[C@H]2[C@H](O)[C@H](SCC(=O)O)CC(=O)O1`, for which the 50% growth inhibitory concentration (GI50) came to 33 µM in assay [1]; 38 µM in assay [2]; 30 µM in assay [3]; 34 µM in assay [4]; 42 µM in assay [5]; 39 µM in assay [6]. In addition, the values for the concentration for 50% growth inhibition (GI50) in assay [7] and in assay [8] were 30 µM and 23 µM, respectively.
As to `COC(=O)CS[C@@H]1CC(=O)O[C@@H](C)CCC/C=C/[C@@H]2C[C@H](O)C[C@H]2[C@@H]1O`, the 50% growth inhibitory concentration (GI50) in assay [1] is 6.8 µM; in assay [2], 30 µM; in assay [3] it was 28 µM; in assay [4] it was 24 µM; in assay [5], 30 µM; in assay [6], 32 µM. The concentration for 50% growth inhibition (GI50) in assay [7] was found to be 27 µM; in assay [8] it was 19 µM.
As to `COC(=O)CS(=O)(=O)[C@@H]1CC(=O)O[C@@H](C)CCC/C=C/[C@@H]2C[C@H](O)C[C@H]2[C@@H]1O`, the GI50 was found to be 5 µM in assay [1]; 6 µM in assay [2]; 5.1 µM in assay [3]; 5.5 µM in assay [5]; 3.3 µM in assay [6]; 3.2 µM in assay [7]. Also, the 50% growth inhibitory concentration (GI50) in assay [8] was 3.7 µM.
For `COc1ccc(S[C@@H]2CC(=O)O[C@@H](C)CCC/C=C/[C@@H]3C[C@H](O)C[C@H]3[C@@H]2O)cc1`, the GI50 was found to be 29 µM in assay [1]; 36 µM in assay [2]; 24 µM in assay [3]; 26 µM in assay [4]; 19 µM in assay [5]; 30 µM in assay [6]. The GI50 in assay [7] worked out at 22 µM; in assay [8] it was 33 µM.
With `C[C@H]1CCC/C=C/[C@@H]2C[C@H](O)C[C@H]2[C@H](O)[C@H](SCC(O)CO)CC(=O)O1` (stereo not given in full), the concentration for 50% growth inhibition (GI50) in assay [1] is 16 µM; in assay [2] it was 18 µM; in assay [3] it was 33 µM; in assay [4], 32 µM; in assay [5], 36 µM; in assay [6] it was 34 µM. The GI50 in assay [7] was 22 µM; in assay [8], 36 µM.
With `C[C@H]1CCC/C=C/[C@@H]2C[C@H](OC(=O)CCCC(=O)O)C[C@H]2[C@H](O)/C=C/C(=O)O1`, the GI50 in assay [2] was found to be 30 µM; in assay [3], 33 µM; in assay [4] it was 22 µM; in assay [5] it was 11 µM; in assay [6], 32 µM; in assay [7] it was 20 µM. In assay [8], this molecule registered a concentration for 50% growth inhibition (GI50) of 21 µM.
With `C[C@H]1CCC/C=C/[C@@H]2C[C@H](OC(=O)CCC(=O)O)C[C@H]2[C@H](O)/C=C/C(=O)O1`, the GI50 in assay [1] was 1.9 µM; in assay [2], 6.8 µM; in assay [3], 3.4 µM; in assay [7] it was 3.3 µM; in assay [8], 17 µM.
As for `C[C@H]1CCC/C=C/[C@@H]2C[C@H](O)C[C@H]2[C@H](O)C(O)C(O)C(=O)O1` (stereo not given in full), the GI50 in assay [1] turned out to be 1.6 µM; in assay [2] it was 6.7 µM; in assay [3], 5 µM; in assay [4] it was 0.68 µM; in assay [5] it was 3.8 µM; in assay [6], 2.7 µM. In addition, the figures for the GI50 in assay [7] and in assay [8] were 2.4 µM and 3.4 µM, respectively.
As to `C[C@H]1CCC/C=C/[C@@H]2C[C@H](OC(=O)CCC(=O)O)C[C@H]2[C@H](OC(=O)CCC(=O)O)/C=C/C(=O)O1`, the concentration for 50% growth inhibition (GI50) in assay [1], in assay [2], in assay [3], in assay [4], in assay [5] and in assay [6] was > 100 µM in each case. Moreover, the GI50 in assay [7] and in assay [8] was > 100 µM throughout.
As for `C[C@H]1CCC/C=C/[C@@H]2C[C@H](O)C[C@H]2[C@H](O)[C@H](SCCN)CC(=O)O1`, the concentration for 50% growth inhibition (GI50) came to 2.7 µM in assay [1]; 3.9 µM in assay [3]; 4.9 µM in assay [4]; 3.3 µM in assay [5]; 2.2 µM in assay [7]; 3.5 µM in assay [8].
In the case of `C[C@H]1CCC/C=C/[C@@H]2C[C@H](O)C[C@H]2[C@H](O)[C@H](Sc2ccc(O)cc2)CC(=O)O1`, the 50% growth inhibitory concentration (GI50) in assay [1] was 4.8 µM; in assay [2], 6.3 µM; in assay [3] it was 3.2 µM; in assay [4] it was 5.1 µM; in assay [5], 3.3 µM; in assay [6], 4.4 µM. Besides, the concentration for 50% growth inhibition (GI50) in assay [7] was found to be 2.4 µM; in assay [8] it was 2.5 µM.
As to `C[C@H]1CCC/C=C/[C@@H]2C[C@H](O)C[C@H]2[C@H](O)[C@H]([S+]([O-])CCN)CC(=O)O1` (stereo not given in full), the GI50 came to 0.021 µM in assay [1]; 0.17 µM in assay [2]; 0.15 µM in assay [3]; 0.02 µM in assay [4]; 0.055 µM in assay [5]; 0.12 µM in assay [6]. Also, the concentration for 50% growth inhibition (GI50) came out at 0.082 µM in assay [7] and 0.086 µM in assay [8].
With `C[C@H]1CCC/C=C/[C@@H]2C[C@H](O)C[C@H]2[C@H](O)[C@H]([S+]([O-])CCO)CC(=O)O1` (stereo not given in full), the GI50 in assay [1] came to 0.064 µM; in assay [2] it was 0.26 µM; in assay [3], 0.29 µM; in assay [4], 0.058 µM; in assay [5], 0.09 µM; in assay [6] it was 0.65 µM. The figures for the 50% growth inhibitory concentration (GI50) in assay [7] and in assay [8] were 0.19 µM and 0.21 µM, respectively.
For `C[C@H]1CCC/C=C/[C@@H]2C[C@H](O)C[C@H]2[C@H](O)[C@H](SCCN(C)C)CC(=O)O1`, the GI50 in assay [1] was found to be 0.43 µM; in assay [2], 2.4 µM; in assay [3], 0.54 µM; in assay [4] it was 0.39 µM; in assay [5], 0.5 µM; in assay [6] it was 1.4 µM. Also, the figures for the 50% growth inhibitory concentration (GI50) in assay [7] and in assay [8] were 0.54 µM and 0.75 µM, respectively.
On to `C[C@H]1CCC/C=C/[C@@H]2C[C@H](O)C[C@H]2[C@H](O)[C@H]([S+]([O-])c2ccc(O)cc2)CC(=O)O1` (stereo not given in full), for which the GI50 in assay [1] was found to be 0.03 µM; in assay [2], 0.118 µM; in assay [3], 0.088 µM; in assay [4] it was 0.017 µM; in assay [5] it was 0.042 µM; in assay [6] it was 0.05 µM. In addition, the GI50 in assay [7] amounted to 0.025 µM; in assay [8], 0.026 µM.
As for `C[C@H]1CCC/C=C/[C@@H]2C[C@H](O)C[C@H]2[C@H](O)[C@H]([S+]([O-])CC(N)C(=O)O)CC(=O)O1` (stereo not given in full), the GI50 worked out at 0.038 µM in assay [1]; 0.43 µM in assay [2]; 0.7 µM in assay [3]; 0.039 µM in assay [4]; 0.05 µM in assay [5]; 0.16 µM in assay [6]. Moreover, the GI50 in assay [7] amounted to 0.05 µM; in assay [8] it was 0.089 µM.
As to `C[C@H]1CCC/C=C/[C@@H]2C[C@H](O)C[C@H]2[C@H](O)[C@H]([S+]([O-])CCN(C)C)CC(=O)O1` (stereo not given in full), the concentration for 50% growth inhibition (GI50) in assay [1] is 0.071 µM; in assay [2], 0.48 µM; in assay [3], 0.35 µM; in assay [4], 0.3 µM; in assay [5], 0.41 µM; in assay [6] it was 0.15 µM. Also, the concentration for 50% growth inhibition (GI50) came to 0.14 µM in assay [7] and 0.28 µM in assay [8].
Consider `C[C@H]1CCC/C=C/[C@@H]2C[C@H](OC(=O)CCCC(=O)O)C[C@H]2[C@H](OC(=O)CCCC(=O)O)/C=C/C(=O)O1`, for which the GI50 in assay [1], in assay [2], in assay [3], in assay [4], in assay [5] and in assay [6] was > 100 µM throughout. The 50% growth inhibitory concentration (GI50) in assay [7] and in assay [8] was > 100 µM throughout.
As for `C[C@H]1CCC/C=C/[C@@H]2C[C@H](O)C[C@H]2[C@H](O)[C@H](SCCO)CC(=O)O1`, the GI50 in assay [1] came to 40 µM; in assay [2], 30 µM; in assay [3], 34 µM; in assay [4], 23 µM; in assay [5], 34 µM; in assay [6], 33 µM. The values for the GI50 in assay [7] and in assay [8] were 27 µM and 19 µM, respectively.

(Values after ChEMBL document CHEMBL1131071, “Design and synthesis of brefeldin A sulfide derivatives as prodrug candidates with enhanced aqueous solubilities” (1998).)
